Data reported in ChEMBL document CHEMBL4513216, “Probing the Open Global Health Chemical Diversity Library for Multistage-Active Starting Points for Next-Generation Antimalarials” (ACS Infect Dis, 2020).

Assay: Toxicity liver stage against HepG2, at 10uM
Assay type: cell-based
Design: test concentration 10 uM, cell line HepG2-A16-CD81EGFP
Details: human, HepG2-A16-CD81EGFP cells; read-out: INHIBITION
Method in brief: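 Uninfected HepG2-A16-CD81EGFP cells, 3 × 10^3 per well, 1536-well, plated on prespotted compound at 10 μM final, parasite-free screening media added to match infected plates; puromycin 10 μM positive, DMSO 0.5% negative; run in parallel with 48 h PbLuc assay at 37 °C, 5% CO2; viability by CellTiter-Glo luminescence, normalized to controls.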

| SMILES | cytotoxicity at 10 µM |
| --- | --- |
| CN(C(=O)c1ccc(OCC(F)F)nc1)c1ccc2c(c1)CCO2 | 13.6% |
| CCn1ccc(C(=O)N2CCOC(c3nc(-c4cccs4)no3)C2)n1 (stereo not given) | 10.9% |
| COc1c(C2CCCN2C(=O)c2c[nH]c3ncccc23)c(C)nn1C (stereo not given) | -6.49% |
| O=c1[nH]c(NCCO)nc2c1C1(CCCCC1)Cc1ccccc1-2 | 7.11% |
| Cc1noc(CN2CCOC(CN(C)C)C2)n1 (stereo not given) | -6.61% |
| COc1ccc(C[C@H]2CN(C(=O)c3ccc(C)nc3)CC[C@@H]2OC)cc1 | 4.76% |
| CCC(C)NC(=O)CN1CCC2(CC1)OCCO2 (stereo not given) | -4.92% |
| CC(=O)NCC1CCN(CC2CCOc3ccccc3C2)CC1 (stereo not given) | 10.3% |
| N#Cc1c(Cl)nsc1NCCCN1C(=O)COc2ccccc21 | 22.2% |
| Cc1ccc(C(=O)NCCNc2ncccc2C#N)c(=O)[nH]1 | -7.44% |
| Cc1cccc2c1CCN(c1cc(N3CCCC3CO)ncn1)C2 (stereo not given) | -3.44% |
| CC(=O)N1CCN(C)CC(COCc2ccccc2)C1 (stereo not given) | -4.79% |
| Cc1cc(F)ccc1S(=O)(=O)N1C[C@@H](C)[C@@](C)(O)C1 | -7.25% |
| O=C(O)c1cc(-c2cccs2)nc2c(Cl)cnn12 | -8.33% |
| CNc1cccc(C2CCCN(C(=O)c3ccn(C)n3)C2)n1 (stereo not given) | -13.4% |
| N#CCCN(Cc1ccco1)C(=O)CN1CCCC1c1cccs1 (stereo not given) | -2.56% |
| Cc1ncsc1CCCn1ccnc1-c1cc2n(n1)CCCNC2 | 3.28% |
| Cc1noc(CN2C[C@@H]3CC[C@H]2CN(C2Cc4ccccc4C2)C3)n1 | 3.3% |
| O=C(NCC1(N2CCOCC2)CCSC1)Nc1ccncc1 (stereo not given) | 12.5% |
| Cc1nc(C)c(CC(=O)Nc2nc(C)c(C)s2)c(=O)[nH]1 | -6.28% |
| CS(=O)(=O)CCC(=O)N1CCC(c2ccc(F)c(F)c2)CC1 | 7.09% |
| Cc1ccccc1N1CCCN(C(=O)CCc2nncn2C)CC1 | 3.82% |
| CC(Nc1ccc(F)cc1)c1nnnn1-c1ccccc1 (stereo not given) | 1.81% |
| CCc1nc(NCC(=O)N2CCOCC2)c2c(n1)c(C)nn2CC | 7.05% |
| O=C(c1cnc(-c2ncccn2)s1)N1CCCC1Cn1cccn1 (stereo not given) | -5.97% |
| CSCCNc1ccc(C(=O)N(C)Cc2ccc3ccccc3n2)cn1 | 9.65% |
| Cc1cc(C(=O)Nc2cnn(CC(=O)NC3CCCC3)c2)c(C)s1 | 3.07% |
| Cc1ccsc1C(CNC(=O)c1cc(=O)c2ccccc2[nH]1)N(C)C (stereo not given) | -2.89% |

| SMILES | cytotoxicity at 10 µM |
| --- | --- |
| Cc1nccn1-c1cccc(N2CCC(OCC3CCCCO3)CC2)n1 (stereo not given) | 11.3% |
| CC(C)CCN1CCc2[nH]nc(C(=O)N3CCCC3C)c2C1 (stereo not given) | 4.32% |
| Cc1ccc2nc(C3CCCN(Cc4ccccc4)C3)nc(O)c2c1 (stereo not given) | 6.67% |
| COCc1ncc(CN(CCN(C)C)Cc2ccc(C)s2)cn1 | -57.1% |
| CC(=O)NCC(=O)N1Cc2nccn2CC(CN2CCCC2=O)C1 (stereo not given) | -76.9% |
| Cc1nc(CCNC(=O)C2CC(=O)N(C(C)C)C2)sc1C (stereo not given) | -14% |
| COc1ccc2c(c1)OCC(Cc1ccc(N)cn1)C2 (stereo not given) | -1.91% |
| COC(=O)CC(NC(=O)CCCn1cccn1)c1ccc(Cl)cc1 (stereo not given) | 4.7% |
| Cc1ccc(-c2noc(CN3CCOC(Cn4cncn4)C3)n2)cc1 (stereo not given) | -4.15% |
| Cc1ccc(CN2CCN(c3ncccc3Cl)CC2CCO)cc1 (stereo not given) | -1.04% |
| O=C(c1ccccn1)N1CCC2(CC1)COC(COCC1CC1)C2 (stereo not given) | 5.14% |
| OC1(CN2CCOC(CNc3cccnn3)C2)CCCCC1 (stereo not given) | -4.67% |
| Cn1ccnc1CNC(=O)N1CCCC(Cc2nccn2C)C1 (stereo not given) | 2.63% |
| CC(C)C1CN(Cc2nccn2C)CCC(=O)N1CC1CC1 (stereo not given) | -13.7% |
| CC(C)NC(=O)N1CCC[C@H]1C(=O)NCCCc1cnn(C)c1 | 0.00333% |
| Cc1ccc(-c2csc(-c3cccc(C(=O)O)c3)n2)cc1 | 3.21% |
| Cc1cc(C)n(CC2CN(Cc3cccnc3)CCO2)n1 (stereo not given) | -3.08% |
| CN(C)CC(=O)N1C[C@@H]2CC[C@H](Oc3ccccc3)[C@@H]2C1 | -26.4% |
| CC(C)c1nc2c(n1C)CCN(Cc1nc(-c3cccs3)no1)C2 | -10.1% |
| CC(=O)N(Cc1noc(C)n1)C1CCN(Cc2ccc(C#N)cc2)C1 (stereo not given) | -3.66% |
| CCC(CNC(=O)Nc1cnn(CC)c1)N1CCCC1 (stereo not given) | -1.47% |
| CN1CCN(c2ncccn2)CC(C(=O)N(C)C)C1 (stereo not given) | 0.651% |
| Cc1ccc(C(=O)Nc2cc(C(N)=O)ccc2N2CCCCC2)cc1F | 2.13% |
| Cc1nccn1-c1cc(CNC(=O)N2CCSCC2)ccn1 | -0.613% |
| COc1ccc2c(c1)c(C(=O)Nc1nnn[nH]1)cn2C(C)C | -57.8% |
| COCc1nn(C(C)C)c2c1CCN(Cc1nccs1)C2 | 8.42% |
| CN1CCC(N(C)C[C@H]2CC[C@@H](Cc3cccc(O)c3)O2)CC1 | -12.2% |
